Our source for the viability, differential viability (reversal) and inhibition values is PubChem BioAssay.

Test [1] in a line: reduced viability of SK-BR-3 breast cancer cells – cell-based, 24 h, human, pilot screen (AID 572;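 active = viability at or below 10% of carrier control in both of two separate runs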;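 note: compound exposure lasted between 18 and 24 h rather than exactly 24 h; 100% = carrier-treated control wells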). Particulars: SK-BR-3 viability, CellTiter-Glo luminescence, at 10 µM, stronger effect = lower value.
Test [2] in a line: HUVEC growth inhibition – cell-based, human, primary screen (AID 575;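 active = viability at or below 30% in both replicate assays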;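 note: 100% = median of untreated cell wells with 0.1% DMSO on each plate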). Particulars: HUVEC proliferation, CellTiter-Glo luminescence, 72 h; at 10 µM; stronger effect = lower value. The procedure, abridged: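 Test system – primary HUVEC, no more than 12 passages · Dosing – one dose, 10 µM final, 0.1% DMSO · Times – 72 h treatment at 37 °C · Measured by – ATP-based CellTiter-Glo luminescent read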
A general note: In ATP-based viability assays light output follows the ATP content of the culture.

Test [3] is described as follows: H69AR cell proliferation blockers – human, duplicate replicates, primary screen (AID 580;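 active = viability at or under a set limit in both replicates, limit being median viability minus 3 SD, cut at about 48% in these data, passing the limit was not always enough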;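 note: 100% = mean luminescence of untreated wells and 0% = no signal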). As to conditions: H69AR lung tumor cells viability, ATP luminescence, 72 h; at 10 µM; stronger effect = lower value.
Test [4] in a line: MRP1 drug-resistance reversers in H69AR cells – cell-based, doxorubicin co-treatment, pilot screen (AID 601). As to conditions: CellTiter-Glo, 72 h, at 10 µM; for differential viability (reversal): stronger effect = higher value.
Test [5] in a line: yeast transport mutant growth inhibition pilot in 384-well plates, post-Golgi transport modulator project (AID 636; in the data active = inhibition above about 31%). Particulars: absorbance 615 nm, about 18 h, stronger effect = higher value.
A short description of test [6]: growth suppression of yeast trafficking mutant, preliminary HTS, modulators of trafficking downstream of Golgi apparatus project, 1536-format plate, OD 615 nm (AID 637; in the data active = inhibition above about 30%). As to conditions: yeast transport mutant growth, absorbance 615 nm, 18 h; stronger effect = higher value.
Setting [7] is: H69AR cells + 2 uM doxorubicin, measured here: viability with 2 uM doxorubicin, stronger effect = lower value.
The mark [8] stands for this setting: H69AR cells, compound alone cytotoxicity.

Active and inactive are the calls of the source.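 Rule for the calls, unless noted: active = viability loss from added drug above about 55%, and viability with drug at most 40%, in both replicates (limit read from the data, passing the limit was not always enough); inconclusive = both conditions met in only one replicate; inactive = neither replicate meets both conditions.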

As a reminder, the viability is a read-out of living cells in per cent, often relative to untreated cells. As a reminder, the inhibition is the drop in the measured response relative to a control, in per cent. Take `N#CCOc1nc(N2CCOCC2)nc(N2CCOCC2)n1`: the viability is 99% (inactive) in test [1]; 96.6% (inactive) in test [2]; 90.8% (inactive) in test [3]; 91.8% in test [4] (setting [7]); 90.8% in test [4] (setting [8]). In test [4] (H69AR cells + 2 uM doxorubicin), the differential viability (reversal) was -0.985% (inactive). In addition, the inhibition in test [5] is -7.3% (inactive); in test [6], -2.73% (inactive).
Take `O=C(NCCCN1CCN(c2cccc(Cl)c2)CC1)c1ccc(N2CCCC2=O)cc1`: the viability is 69% (inactive) in test [1]; 76.1% (inactive) in test [2]; 89.1% (inactive) in test [3]; 94.5% in test [4] (setting [7]); 89.1% in test [4] (setting [8]). Also, in test [4] (H69AR cells + 2 uM doxorubicin), the differential viability (reversal) is -5.41% (inactive). Moreover, the inhibition is -1.1% (inactive) in test [5] and 4.91% (inactive) in test [6].
For `CCN(C(C)=O)c1nnc(CSc2nc3ccccc3s2)s1`, the viability was 114% (inactive) in test [1]; 72.5% (inactive) in test [2]; 100% (inactive) in test [3]; 86.7% in test [4] (setting [7]); 100% in test [4] (setting [8]). In addition, the differential viability (reversal) in test [4] (H69AR cells + 2 uM doxorubicin) is 13.3% (inactive). In addition, the inhibition is -0.52% (inactive) in test [5] and -2.95% (inactive) in test [6].
Consider `Cc1ccc(NC(=O)c2ccco2)c(NC(=O)CN2C(=O)c3ccccc3C2=O)c1`, for which the viability is 97% (inactive) in test [1]; 110% (inactive) in test [2]; 87.6% (inactive) in test [3]; 106% in test [4] (setting [7]); 87.6% in test [4] (setting [8]). The differential viability (reversal) in test [4] (H69AR cells + 2 uM doxorubicin) was -18.2% (inactive). The figures for the inhibition in test [5] and in test [6] were -0.41% (inactive) and 3.27% (inactive), respectively.
Regarding `O=C(c1c(Cl)nc2sccn12)N(C(=O)c1c(Cl)nc2sccn12)c1ccc(Cl)cn1`, the viability was 131% (inactive) in test [1]; 43.6% (inactive) in test [2]; 70.8% (inactive) in test [3]; 78.7% in test [4] (setting [7]); 70.8% in test [4] (setting [8]). For the same compound, the differential viability (reversal) in test [4] (H69AR cells + 2 uM doxorubicin) was -7.89% (inactive). Moreover, the inhibition is -3.38% (inactive) in test [5] and 3.11% (inactive) in test [6].
In the case of `Cn1nc(CC(=O)Nc2ccc(N3CCN(C(=O)OC(C)(C)C)CC3)cc2)c2ccccc2c1=O`, the viability in test [1] is 84% (inactive); in test [2], 9.25% (active); in test [3] it was 1.72% (active); in test [4] (setting [7]) it was 4.94%; in test [4] (setting [8]), 1.72%. The differential viability (reversal) in test [4] (H69AR cells + 2 uM doxorubicin) was -3.22% (inactive). Also, the inhibition was -1.82% (inactive) in test [5] and -4.26% (inactive) in test [6].
`O=C(c1ccc(Cl)cc1)N1CCCOC1`: the viability in test [1] was 89% (inactive); in test [2], 113% (inactive); in test [3], 92% (inactive); in test [4] (setting [7]), 84.7%; in test [4] (setting [8]), 92%. In test [4] (H69AR cells + 2 uM doxorubicin), the differential viability (reversal) is 7.33% (inactive). In addition, the inhibition in test [5] was -8.11% (inactive); in test [6] it was -1.27% (inactive).
With `COc1cc(CO)cc(-c2cc(CO)cc(OC)c2OC)c1OC`, the viability in test [1] was 82% (inactive); in test [2] it was 95.8% (inactive); in test [3] it was 92.5% (inactive); in test [4] (setting [7]) it was 90.9%; in test [4] (setting [8]), 92.5%. In test [4] (H69AR cells + 2 uM doxorubicin), the differential viability (reversal) is 1.68% (inactive). The inhibition was -8.67% (inactive) in test [5] and -6.91% (inactive) in test [6].
For `O=C(Nc1ccc2c(c1)nc1n2CCN(Cc2ccccc2)C1)c1cccs1`, the viability in test [1] is 76.5% (inactive); in test [2], 88.7% (inactive); in test [3] it was 80.2% (inactive); in test [4] (setting [7]) it was 92.6%; in test [4] (setting [8]), 80.2%. Further, the differential viability (reversal) in test [4] (H69AR cells + 2 uM doxorubicin) was -12.4% (inactive). Besides, the inhibition in test [5] was -5.89% (inactive); in test [6] it was 6.19% (inactive).
In the case of `CC(=O)N1CCc2cc(S(=O)(=O)NCCC(=O)NC3CCCc4ccccc43)ccc21` (centres undefined), the viability was 113% (inactive) in test [1]; 112% (inactive) in test [2]; 88.9% (inactive) in test [3]; 90% in test [4] (setting [7]); 88.9% in test [4] (setting [8]). Besides, the differential viability (reversal) in test [4] (H69AR cells + 2 uM doxorubicin) was -1.16% (inactive). Besides, the inhibition was -4% (inactive) in test [5] and -3.27% (inactive) in test [6].
Take `O=C(NC1CCCCCC1)c1cc(S(=O)(=O)N2CCC3(CC2)OCCO3)ccc1F`: the viability in test [1] was 106% (inactive); in test [2] it was 98.2% (inactive); in test [3], 88.3% (inactive); in test [4] (setting [7]), 92.4%; in test [4] (setting [8]), 88.3%. In test [4] (H69AR cells + 2 uM doxorubicin), the differential viability (reversal) was -4.04% (inactive). The results for the inhibition in test [5] and in test [6] were 0.27% (inactive) and 3.27% (inactive), respectively.
Consider `CC(C)(Oc1ccc(CCNC(=O)c2ccc(Cl)cc2)cc1)C(=O)O`, for which the viability in test [1] is 95% (inactive); in test [2], 83.1% (inactive); in test [3] it was 105% (inactive); in test [4] (setting [7]), 96.8%; in test [4] (setting [8]), 105%. In addition, in test [4] (H69AR cells + 2 uM doxorubicin), the differential viability (reversal) was 8.17% (inactive). Besides, the figures for the inhibition in test [5] and in test [6] were -4.29% (inactive) and -0.67% (inactive), respectively.
Regarding `CC1=C(C(=O)N2CCOCC2)C(c2ccccc2F)C2=C(CCCC2=O)N1` (centres undefined), the viability in test [1] was 110% (inactive); in test [2] it was 104% (inactive); in test [3], 98.8% (inactive); in test [4] (setting [7]), 101%; in test [4] (setting [8]), 98.8%. In test [4] (H69AR cells + 2 uM doxorubicin), the differential viability (reversal) was -2.68% (inactive). Further, the inhibition in test [5] is -2.88% (inactive); in test [6] it was 0.91% (inactive).
For `Cc1cc(C)cc(N2C(=O)C3C4C=CC(C4)C3C2=O)c1` (centres undefined), the viability in test [1] is 100% (inactive); in test [2] it was 109% (inactive); in test [3], 93% (inactive); in test [4] (setting [7]), 85%; in test [4] (setting [8]), 93%. Also, in test [4] (H69AR cells + 2 uM doxorubicin), the differential viability (reversal) was 7.94% (inactive). In addition, the inhibition is -3.15% (inactive) in test [5] and 2.36% (inactive) in test [6].
As for `CC(=O)Nc1nc2c(c3c1c(=O)oc1ccccc13)CC(C)CC2` (centres undefined), the viability in test [1] was 123% (inactive); in test [2] it was 85.1% (inactive); in test [3], 92.1% (inactive); in test [4] (setting [7]), 87.1%; in test [4] (setting [8]) it was 92.1%. The differential viability (reversal) in test [4] (H69AR cells + 2 uM doxorubicin) is 4.96% (inactive). The inhibition is -1.04% (inactive) in test [5] and -2.79% (inactive) in test [6].
As for `O=C(Nc1ccon1)c1cc(-c2ccccc2)nc2ccccc12`, the viability in test [1] was 91% (inactive); in test [2], 104% (inactive); in test [3], 96.2% (inactive); in test [4] (setting [7]), 99.4%; in test [4] (setting [8]) it was 96.2%. The differential viability (reversal) in test [4] (H69AR cells + 2 uM doxorubicin) is -3.19% (inactive). Besides, the inhibition in test [5] was -5.95% (inactive); in test [6], -3.27% (inactive).
Take `CCOc1nc(-c2ccccc2)ccc1-c1noc(-c2ccc(OC)c(OC)c2)n1`: the viability in test [1] was 68% (inactive); in test [2], 85.1% (inactive); in test [3] it was 67.1% (inactive); in test [4] (setting [7]), 71.2%; in test [4] (setting [8]), 67.1%. Besides, the differential viability (reversal) in test [4] (H69AR cells + 2 uM doxorubicin) is -4.04% (inactive). Also, the inhibition in test [5] is -1.43% (inactive); in test [6], -4.43% (inactive).
As to `COc1ccc(NC(=O)CSc2c(C)nn(-c3nnc(C)c(=O)[nH]3)c2C)cc1`, the viability in test [1] was 101% (inactive); in test [2] it was 98.2% (inactive); in test [3], 113% (inactive); in test [4] (setting [7]), 95.5%; in test [4] (setting [8]) it was 113%. Further, the differential viability (reversal) in test [4] (H69AR cells + 2 uM doxorubicin) was 17% (inactive). The inhibition in test [5] was -0.41% (inactive); in test [6] it was -6.45% (inactive).
